Measured values from ChEMBL document CHEMBL3352478, “Novel benzopsoralen analogues: synthesis, biological activity and molecular docking studies” (2014).

How the values were obtained:
MDA-MB-231 = experiment: Antiproliferative activity against human MDA-MB-231 cells after 48 hrs by MTS assay; format: functional; details: MDA-MB-231, 48 h
In short: (§1)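 Cells were grown in DMEM with 1% penicillin/streptomycin and FBS (10% for MDA-MB-231, 15% for TCC-SUP). At 1×10^4 cells/mL, cells were exposed for 48 h to five compound concentrations freshly diluted from DMSO stocks (final DMSO <1%). MTS reagent was then added for 2 h at 37 °C, 5% CO2, and absorbance read at 490 nm. Viability was taken as % of control and GI50 read from dose-response curves; 3 independent cultures, 4 wells per concentration.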

[1] = Antiproliferative activity against human TCCSUP cells after 48 hrs by MTS assay; format: functional; details: TCC-SUP; in short: as §1

GI50 (MDA-MB-231)	Structure (SMILES)	GI50 [1]
49 nM	Cc1cc(=O)oc2c1ccc1c3ccccc3sc12	253 nM
460 nM	Cc1c(Cl)c(=O)oc2c1ccc1c3ccccc3sc12	311 nM
82 nM	Cc1c(Cl)c(=O)oc2cc3c(cc12)oc1ccccc13	243 nM
421 nM	Cc1c(Cl)c(=O)oc2cc3[nH]c4ccccc4c3cc12	149 nM
198 nM	CCOC(=O)/C=C/n1c2ccccc2c2cc(O)ccc21	25 nM
